Measurements reported in ChEMBL document CHEMBL1142158, “Antibacterial activity and mechanism of action of a novel anilinouracil-fluoroquinolone hybrid compound” (Antimicrob Agents Chemother, 2007).
Values after ≈ are worked out from the molar mass of the structure shown. Active and inactive are the calls of the source. The rule behind the calls is not given here.

Key:
[1] = Inhibition of Bacillus subtilis gyrase
[2] = Inhibition of Bacillus subtilis topoisomerase 4
[3] = Therapeutic index, CC50 for MRC5 cells/MIC for Staphylococcus aureus Smith; type: cell-based; conditions: human
[4] = system: Streptococcus pneumoniae; assay: Antibacterial activity against penicillin-resistant Streptococcus pneumoniae 700673; type: functional
In short: (§1)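 Streptococci tested by CLSI broth microdilution in Mueller-Hinton broth with 5% defibrinated horse blood, log-phase inoculum at 1 x 10^5 CFU/ml. Incubated 37°C with shaking, 16 to 20 h, in 5% humidified CO2. Compounds at 1% DMSO final. MIC is the lowest concentration without growth by OD600. Quadruplicate; highest MIC reported.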

[5] = system: Staphylococcus aureus; assay: Antibacterial activity against HB-EMAU-resistant and ciprofloxacin-resistant Staphylococcus aureus Smith; type: functional
In short: (§2)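 Broth microdilution per CLSI with modified incubation. Log-phase cultures in cation-adjusted Mueller-Hinton broth, seeded at 1 x 10^5 CFU/ml. Compounds from DMSO stocks, 1% DMSO final. Incubated 37°C, 16 to 20 h, shaken. Growth read as OD600. MIC is the lowest concentration with no apparent growth. Run in quadruplicate; highest value reported.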

[6] = system: Bacillus cereus; assay: Antibacterial activity against Bacillus cereus 4342; type: functional
[7] = system: Enterococcus faecalis; assay: Antibacterial activity against vancomycin-resistant Enterococcus faecalis 51299; type: functional; in short: as §2
[8] = system: Stenotrophomonas maltophilia; assay: Antibacterial activity against Stenotrophomonas maltophilia 13637; type: functional
[9] = system: Enterococcus faecalis; assay: Antibacterial activity against Enterococcus faecalis 29212; type: functional; in short: as §2
[10] = system: Staphylococcus aureus; assay: Antibacterial activity against methicillin-resistant Staphylococcus aureus 1123; type: functional; in short: as §2
[11] = system: Enterococcus faecium; assay: Antibacterial activity against vancomycin-resistant Enterococcus faecium B42762; type: functional; in short: as §2
[12] = system: Streptococcus pneumoniae; assay: Antibacterial activity against penicillin-resistant Streptococcus pneumoniae 700677; type: functional; in short: as §1
[13] = system: Pseudomonas aeruginosa; assay: Antibacterial activity against Pseudomonas aeruginosa 27853; type: functional
[14] = system: Staphylococcus aureus; assay: Antibacterial activity against Staphylococcus aureus Smith 13709; type: functional; in short: as §2
[15] = system: Enterococcus faecium; assay: Antibacterial activity against vancomycin and linezolid-resistant Enterococcus faecium F118; type: functional; in short: as §2
[16] = system: Streptococcus pneumoniae; assay: Antibacterial activity against penicillin-resistant Streptococcus pneumoniae 700671; type: functional; in short: as §1
[17] = system: Bacillus thuringiensis; assay: Antibacterial activity against Bacillus thuringiensis 33679; type: functional
[18] = system: Escherichia coli; assay: Antibacterial activity against Escherichia coli J53; type: functional
[19] = Inhibition of Bacillus subtilis DNA polymerase 3E
In short: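 Recombinant B. subtilis pol IIIE. Serial compound dilutions in DMSO; 30 mM Tris pH 7.5, 10 mM Mg acetate, 4 mM DTT, 20% glycerol, 25 µM each dATP/dCTP/dGTP, 10 µM [3H]dTTP, 0.4 mg/ml activated calf thymus DNA; 0.025 to 0.06 U enzyme, 10 min at 30°C. TCA-precipitated, filter-collected label counted by scintillation.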

[20] = target: T1, DNA polymerase subunit gamma-1 (Homo sapiens, UniProt P54098); assay: Inhibition of human DNA polymerase gamma
T1 sequence (P54098 whole entry): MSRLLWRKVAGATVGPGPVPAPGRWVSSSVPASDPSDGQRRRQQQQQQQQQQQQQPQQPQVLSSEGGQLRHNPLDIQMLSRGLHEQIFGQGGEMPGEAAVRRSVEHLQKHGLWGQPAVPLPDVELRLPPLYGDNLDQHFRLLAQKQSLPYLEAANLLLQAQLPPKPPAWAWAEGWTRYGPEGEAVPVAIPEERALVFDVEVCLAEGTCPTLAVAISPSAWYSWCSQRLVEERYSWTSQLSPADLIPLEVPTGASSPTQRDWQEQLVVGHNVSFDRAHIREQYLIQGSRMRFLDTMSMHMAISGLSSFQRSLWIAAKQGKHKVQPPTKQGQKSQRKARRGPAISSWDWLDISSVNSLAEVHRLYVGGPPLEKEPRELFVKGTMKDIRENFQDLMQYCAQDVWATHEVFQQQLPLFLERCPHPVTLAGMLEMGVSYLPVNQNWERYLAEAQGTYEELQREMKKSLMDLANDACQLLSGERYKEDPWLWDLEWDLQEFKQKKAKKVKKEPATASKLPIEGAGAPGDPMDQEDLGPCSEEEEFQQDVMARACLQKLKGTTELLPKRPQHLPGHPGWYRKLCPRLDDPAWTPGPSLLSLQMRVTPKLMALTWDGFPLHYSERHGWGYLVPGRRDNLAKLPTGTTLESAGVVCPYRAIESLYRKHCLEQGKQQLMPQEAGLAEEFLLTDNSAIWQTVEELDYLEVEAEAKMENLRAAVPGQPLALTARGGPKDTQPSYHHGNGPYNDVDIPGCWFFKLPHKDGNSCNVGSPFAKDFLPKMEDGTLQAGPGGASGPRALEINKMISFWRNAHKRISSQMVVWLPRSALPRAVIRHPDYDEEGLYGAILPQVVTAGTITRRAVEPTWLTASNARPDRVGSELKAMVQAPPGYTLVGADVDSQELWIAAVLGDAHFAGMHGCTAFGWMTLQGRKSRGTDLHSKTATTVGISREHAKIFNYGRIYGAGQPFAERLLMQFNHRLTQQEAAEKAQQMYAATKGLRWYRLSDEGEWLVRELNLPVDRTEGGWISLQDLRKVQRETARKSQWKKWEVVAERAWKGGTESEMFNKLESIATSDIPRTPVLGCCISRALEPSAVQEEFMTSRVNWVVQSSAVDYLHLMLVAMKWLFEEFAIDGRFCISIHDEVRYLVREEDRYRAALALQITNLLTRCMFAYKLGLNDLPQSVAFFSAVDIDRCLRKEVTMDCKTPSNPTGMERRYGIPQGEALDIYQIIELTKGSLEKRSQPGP
In short: (§3)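 Calf thymus pol alpha or human pol gamma, 0.025 to 0.06 U, added to compound dilutions in reaction mixture; 25 min at 37°C; stopped with ice-cold 10% TCA/10 mM pyrophosphate; precipitated [3H]DNA collected on filters and counted. Ki values for dGTP-competitive inhibitors obtained by truncated assay lacking dGTP.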

[21] = system: Staphylococcus aureus; assay: Antibacterial activity against methicillin-resistant Staphylococcus aureus B42876; type: functional; in short: as §2
[22] = Inhibition of calf thymus DNA polymerase alpha; design: species or system Bos taurus; in short: as §3
[23] = system: Enterococcus faecium; assay: Antibacterial activity against Enterococcus faecium 19434; type: functional; in short: as §2
[24] = system: Staphylococcus aureus; assay: Antibacterial activity against Staphylococcus aureus 1081; type: functional; in short: as §2
[25] = system: Streptococcus pyogenes; assay: Antibacterial activity against Streptococcus pyogenes 12344; type: functional
[26] = system: Staphylococcus aureus; assay: Antibacterial activity against Staphylococcus aureus Smith in presence of 10% FCS; type: functional
[27] = system: Escherichia coli; assay: Antibacterial activity against ciprofloxacin-resistant Escherichia coli XL1-Blue; type: functional; in short: as §2
[28] = system: Enterococcus faecalis; assay: Antibacterial activity against vancomycin-resistant Enterococcus faecalis 700802; type: functional; in short: as §2
[29] = system: Enterococcus faecium; assay: Antibacterial activity against vancomycin-resistant Enterococcus faecium 1644; type: functional; in short: as §2
[30] = system: Bacillus cereus; assay: Antibacterial activity against Bacillus cereus 6464; type: functional
[31] = system: Staphylococcus aureus; assay: Antibacterial activity against ciprofloxacin-resistant Staphylococcus aureus Smith; type: functional; in short: as §2
[32] = system: Streptococcus pneumoniae; assay: Antibacterial activity against penicillin-resistant Streptococcus pneumoniae 700670; type: functional; in short: as §1
[33] = system: Staphylococcus aureus; assay: Antibacterial activity against mupirocin-resistant Staphylococcus aureus 777; type: functional; in short: as §2
[34] = system: Staphylococcus aureus; assay: Antibacterial activity against HB-EMAU-resistant Staphylococcus aureus Smith; type: functional; in short: as §2
[35] = system: Bacillus subtilis; assay: Inhibition of DNA synthesis in Bacillus subtilis BD54; type: functional, organism-based
In short: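 B. subtilis BD54 grown to log phase in C plus 50 medium; compound in DMSO added with [8-3H]adenine at time zero, at 5x or 1x MIC; samples over time. DNA = alkali-insensitive TCA-insoluble label; RNA = total TCA-insoluble minus DNA. Effect judged against diluent-control incorporation.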

[36] = system: Enterococcus faecalis; assay: Antibacterial activity against vancomycin-resistant Enterococcus faecalis 51575; type: functional; in short: as §2
[37] = system: Staphylococcus aureus; assay: Antibacterial activity against methicillin-resistant Staphylococcus aureus 1132; type: functional; in short: as §2
[38] = system: Staphylococcus aureus; assay: Antibacterial activity against methicillin-resistant Staphylococcus aureus 1094; type: functional; in short: as §2
[39] = system: Staphylococcus aureus; assay: Antibacterial activity against Staphylococcus aureus 25923; type: functional; in short: as §2
[40] = system: Klebsiella pneumoniae; assay: Antibacterial activity against Klebsiella pneumoniae 5657; type: functional
[41] = system: Staphylococcus aureus; assay: Antibacterial activity against mupirocin-sensitive Staphylococcus aureus 2529; type: functional
[42] = Cytotoxicity against human MRC5 cells; type: cell-based
In short: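 MRC-5 human diploid fibroblasts, 4 x 10^3 cells per well, exposed to compound from DMSO stock (final 1%) in minimal essential medium with 10% fetal calf serum for 72 h at 37°C beside a DMSO-only control.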

[43] = system: Streptococcus pneumoniae; assay: Antibacterial activity against Streptococcus pneumoniae 49619; type: functional; in short: as §1
[44] = system: Streptococcus pneumoniae; assay: Antibacterial activity against penicillin-resistant Streptococcus pneumoniae 700674; type: functional; in short: as §1
[45] = system: Bacillus thuringiensis; assay: Antibacterial activity against Bacillus thuringiensis 10792; type: functional
[46] = system: Bacillus anthracis; assay: Antibacterial activity against Bacillus anthracis Sterne; type: functional
[47] = system: Bacillus subtilis; assay: Antibacterial activity against Bacillus subtilis BD54; type: functional

## CCn1cc(C(=O)O)c(=O)c2ccc(C)nc21 [NALIDIXIC ACID]
[1]
  IC50: 149 µM
[2]
  IC50: 1090 µM

## CCc1cc(Nc2cc(=O)n(CCCCN3CCN(c4c(F)cc5c(=O)c(C(=O)O)cn(C6CC6)c5c4F)CC3C)c(=O)[nH]2)ccc1C (centres undefined)
[3]
  selectivity ratio: > 128
[4]
  MIC: 0.313 µg/mL (≈ 0.472 µM)
[5]
  MIC: 20 µg/mL (≈ 30.2 µM)
[6]
  MIC: 0.156 µg/mL (≈ 0.235 µM)
[7]
  MIC: 1.25 µg/mL (≈ 1.89 µM)
[8]
  MIC: 10 µg/mL (≈ 15.1 µM)
[9]
  MIC: 1.25 µg/mL (≈ 1.89 µM)
[10]
  MIC: 1.25 µg/mL (≈ 1.89 µM)
[11]
  MIC: 1.25 µg/mL (≈ 1.89 µM)
[12]
  MIC: 0.313 µg/mL (≈ 0.472 µM)
[13]
  MIC: > 80 µg/mL
[14]
  MIC: 0.313 µg/mL (≈ 0.472 µM)
[15]
  MIC: 1.25 µg/mL (≈ 1.89 µM)
[1]
  IC50: 31 µM
[16]
  MIC: 0.313 µg/mL (≈ 0.472 µM)
[17]
  MIC: 0.156 µg/mL (≈ 0.235 µM)
[18]
  MIC: 2.5 µg/mL (≈ 3.77 µM)
[19]
  Ki: > 482 µM
[2]
  IC50: 43.6 µM
[20]
  Ki: 684 µM
[21]
  MIC: 2.5 µg/mL (≈ 3.77 µM)
[22]
  Ki: > 482 µM
[23]
  MIC: 2.5 µg/mL (≈ 3.77 µM)
[24]
  MIC: 0.625 µg/mL (≈ 0.943 µM)
[25]
  MIC: 0.313 µg/mL (≈ 0.472 µM)
[26]
  MIC: 0.625 µg/mL
[27]
  MIC: 1.25 µg/mL (≈ 1.89 µM)
[28]
  MIC: 1.25 µg/mL (≈ 1.89 µM)
[29]
  MIC: 1.25 µg/mL (≈ 1.89 µM)
[30]
  MIC: 0.156 µg/mL (≈ 0.235 µM)
[31]
  MIC: 1.25 µg/mL (≈ 1.89 µM)
[32]
  MIC: 0.625 µg/mL (≈ 0.943 µM)
[33]
  MIC: 2.5 µg/mL (≈ 3.77 µM)
[34]
  MIC: 0.625 µg/mL (≈ 0.943 µM)
[35]
  Activity: Active
[36]
  MIC: 1.25 µg/mL (≈ 1.89 µM)
[37]
  MIC: 0.625 µg/mL (≈ 0.943 µM)
[38]
  MIC: 1.25 µg/mL (≈ 1.89 µM)
[39]
  MIC: 0.625 µg/mL (≈ 0.943 µM)
[40]
  MIC: 20 µg/mL (≈ 30.2 µM)
[41]
  MIC: 5 µg/mL (≈ 7.54 µM)
[42]
  CC50: > 80 µg/mL
[43]
  MIC: 0.625 µg/mL (≈ 0.943 µM)
[44]
  MIC: 0.625 µg/mL (≈ 0.943 µM)
[45]
  MIC: 0.156 µg/mL (≈ 0.235 µM)
[46]
  MIC: 0.156 µg/mL (≈ 0.235 µM)
[47]
  MIC: 0.156 µg/mL (≈ 0.235 µM)
